Data on three compounds can be found in paper PMC3024764 (The Journal of Biological Chemistry, 2010).

For one assay, the system named is DU145 xenografts. In words: Anti-tumor activity in human prostate cancer DU145 xenografts in nude mice. The following applies: taxol alone, 60 mg/kg i.v. day 0; data not shown. In kind it is in vivo, human tumor in BALB/c-nu/nu mice. An outline of the steps:
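DU145 cells implanted s.c. into right flank of 5–6-week-old male BALB/c nude mice; tumor pieces passaged s.c. into new mice. At ~100 mm3 (day 0), six mice/group. Taxol 60 mg/kg i.v. on day 0; test compound or vehicle given intratumorally on days 0 and 5. Caliper volume = longest × shortest²/2; body weight tracked; Student's t test.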
(In general: A xenograft is tissue or cells of one species grown in another, often human tumour cells in immunodeficient mice.)

The subject of assay [1] is DU145 cells. In kind it is cell-based, human. The following applies: for intracellular accumulation, fluorescence microscopy: 20 µM FITC-labeled peptide, 4 h (Fig. S1A; method section: 10 μM). An outline of the steps:
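FITC-labeled peptides were added to the DU145 culture medium at 10 um and incubated for 4 h. Intracellular distribution of fluorescein was then imaged by fluorescence microscopy with a CCD camera.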

For assay [2], the system named is DU145 cells. In words: Flow cytometric cell cycle analysis of DU145 cells. The format is cell-based, human. The note with it: 20 μM peptide, 24 h (Fig. 2A). In general terms: In flow cytometry, cells or beads pass a laser one at a time.
In another assay the test system is endogenous p27^Kip1. The format is cell-based, human. The note with it: 20 μM FITC-labeled peptide, 24 h (Fig. 2B). In a few lines:
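DU145 cells (RPMI 1640, 10% FBS, 100 ug/ml kanamycin, 5% CO2) were exposed to 20 uM FITC-labeled cell-permeable peptides, or no peptide, for 24 h. Whole lysates or separated cytoplasmic and nuclear fractions were immunoblotted for endogenous p27Kip1 using nitrocellulose and ECL, with β-actin and topoisomerase II as markers. For localization, cells were formaldehyde-fixed, stained with anti-p27Kip1 and Alexa Fluor 568 secondary, and counterstained with Hoechst 33342.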

In assay [3] the test system is DU145 cells. Description: Apoptosis of DU145 cells. The format is cell-based, human. The following applies: 20 μM peptide, 72 h; flow cytometry (Fig. 3A).

Take `CC(=O)O[C@H]1C(=O)[C@@]2(C)[C@H]([C@H](OC(=O)c3ccccc3)[C@]3(O)C[C@H](OC(=O)[C@H](O)[C@@H](NC(=O)c4ccccc4)c4ccccc4)C(C)=C1C3(C)C)[C@]1(OC(C)=O)CO[C@@H]1C[C@@H]2O` [taxol]: the “inhibitory effect on tumor growth, given alone” value in the assay with DU145 xenografts is listed as “did not show an inhibitory effect”.

Take GGGRRRRRRGC-KKPGLDRDQT [R8-T198mu]: the “intracellular accumulation, fluorescence microscopy” value in the assay with DU145 cells [1] is “had accumulated in cells”. Also, in the assay on DU145 cells [1] (FITC-labeled peptide (Fig. S1B)), the “intracellular accumulation, flow cytometric analysis” value is “had accumulated almost equally in cells”. The “increase in the number of cells in G1 phase” value in the assay with DU145 cells [2] was “not with Arg^8 and R8-T198mu”. The “expression of p27^Kip1” value in the assay on endogenous p27^Kip1 is “not R8-T198mu enhances the expression of p27^Kip1”. For the same compound, in the assay on DU145 cells [3], the “increase in the sub-G1 fraction” value was “not with R8-T198mu”.

For “GGGRRRRRRRRGC [Arg^8, reference compound]”, in the assay on DU145 cells [1], the “intracellular accumulation, fluorescence microscopy” value is on record as “had accumulated in cells”. Besides, the “increase in the number of cells in G1 phase” value with DU145 cells [2] was “not with Arg^8 and R8-T198mu”.
